Only some compounds are listed: those with a hit (about 3% of all), similar ones and a draw of the others.
Xi reactivation – X-chromosome reactivation activator; XiGFP mouse fibroblasts, % GFP-positive cells imaging, 3 d; cells co-treated with 5-aza-dC sensitizer; scaled so ellipticine positive control = 100%; activation, % at 7.58 µM; hit rate 0.055% among 360,000; AID 743238;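 active = mean normalized replicate activation at least 10% and every replicate at or above 10%; inconclusive = only one of the two criteria met; inactive = mean below 10% and not all replicates reach 10%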;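 note: 0% = median of on-plate neutral control wells and 100% = ellipticine 6 µM median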
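System: XiGFP fibroblasts, SV40-immortalized. Medium: DMEM plus 5-aza-dC sensitizer. Doses: single point. Timing: 3 d treatment, 15 min room-temperature fixation. Control set: ellipticine 6 µM.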
MITF act – MITF TRPM1 promoter activation in melanoma cells; SK-MEL-5 TRPM1-promoter luciferase, 24 h; % of positive control, neutral wells = 0; activation, % at 12.5 µM; hit rate 0.75% among 300,000; AID 588334;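 active = mean activation of at least 80% with every replicate also reaching 80%; inconclusive = mean reaches 80% but some replicate falls short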;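 note: 0% = neutral control wells and 100% = parthenolide positive control wells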
Wnt bcat act – activators of Wnt/beta-catenin signaling. Wnt/beta-catenin reporter cell assay, activator, plate reader. activation, % at 9.35 µM. hit rate 1.2% among 300,000. AID 743398; in the data active = activation above about 30%, passing the limit was not always enough; inconclusive = no clear call, values can overlap the other calls;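 note: 0% = neutral control wells and 100% = positive control wells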
esBAF inh – inhibitors of esBAF chromatin remodeling in mouse ES cells; Bmi1-luciferase knock-in reporter, 24 h; 100% = twice the neutral-well signal; reporter increase, % at 12.5 µM; hit rate 2% among 350,000; in the data active = activation above about 40%; inconclusive = no clear call, values can overlap the other calls;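 note: 0% = median of the plate's neutral control wells and 100% = double that signal; a rise in the Bmi1 reporter signal indicates esBAF inhibition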
NSD2 inh – blocks human histone methyltransferase NSD2. NSD2 peptide methylation, AlphaScreen, 120 min. O96028. hit rate 0.54% among 310,000. inhibition, % at 12.5 µM; in the data active = inhibition above about 50%
CASP6 VEID inh – blocks human caspase-6 cleavage activity; hit rate 0.53% among 350,000; purified caspase-6, Z-VEID-R110 cleavage fluorescence; P55212; inhibition, % at 12.5 µM;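 active = mean inhibition across replicates at least about 35%, with every replicate also reaching that limit, limit read from the data; inconclusive = only one of the two criteria met; inactive = neither criterion met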;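 note: 0% = median of neutral control wells and 100% = no fluorescence left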
* = called active by the depositor.

What do the screens show for `O=C(O)/C=C/C(=O)c1ccc2c(c1)CCc1ccccc1-2`?
Xi reactivation: 0.3; MITF act: -68.8; Wnt bcat act: 19.3; esBAF inh: 43.9*; CASP6 VEID inh: 27.5

Results for Cc1ccccc1-c1ccc(C2[C@@H]3CN(S(=O)(=O)c4cn(C)cn4)C[C@H]2N3)cc1 (some centres undefined) ?
Xi reactivation: 0.0; CASP6 VEID inh: 0.6

How did COc1ccccc1N=c1sc2ccccc2n1C do in these assays?
MITF act: 7.5; Wnt bcat act: 1.4; esBAF inh: 11.8; NSD2 inh: -0.8

How did Cc1ccc(CNC(=O)Nc2ccccc2)c(C)c1 do in these assays?
Xi reactivation: 0.3; MITF act: 117.6*; Wnt bcat act: 11.1; esBAF inh: 70.8*; NSD2 inh: -0.3; CASP6 VEID inh: 0.3

Results for CN(C)C(=O)c1cccc(-c2ccc3n(c2=O)C[C@@H]2N[C@H]3[C@H](C(=O)NC3CCC3)[C@H]2CO)c1 ?
Xi reactivation: 0.8; esBAF inh: -0.2; CASP6 VEID inh: 3.2

What do the screens show for `O=C(N=Nc1c(O)[nH]c2ccc(Br)cc12)c1ccco1`?
Xi reactivation: 0.0; Wnt bcat act: 36.4*; esBAF inh: 60.1*; NSD2 inh: -2.8; CASP6 VEID inh: -4.3

Results for CC(C)CC#Cc1cnc2c(c1)C(=O)N([C@@H](C)CO)C[C@@H](C)[C@@H](CN(C)C(=O)c1ccc(F)cc1)O2 ?
Xi reactivation: -0.7; esBAF inh: -1.5; CASP6 VEID inh: 0.7

How did Cc1ccc(C)c(S(=O)(=O)N2CCN(C(=O)CSc3ccccc3)CC2)c1 do in these assays?
Xi reactivation: 0.2; MITF act: 4.2; Wnt bcat act: -0.9; esBAF inh: 0.3; NSD2 inh: 0.7; CASP6 VEID inh: -0.4

How did Cc1ccc(C(=O)Nc2cccc(C(=O)N3CCOCC3)c2)cc1 do in these assays?
MITF act: 8.5; Wnt bcat act: 41.3*; esBAF inh: 21.0; NSD2 inh: 2.6

How did COc1cc(/C=N/OCC(=O)Nc2cc(C)cc(C)c2)ccc1OCc1ccc(Cl)cc1 do in these assays?
Xi reactivation: -0.1; MITF act: 75.4; Wnt bcat act: inconclusive; NSD2 inh: -3.6; CASP6 VEID inh: 0.7

Results for C[C@@H]1CCCCO[C@@H](CN(C)Cc2ccc(C(F)(F)F)cc2)[C@H](C)CN([C@@H](C)CO)C(=O)c2cc(NS(=O)(=O)c3ccc(Cl)cc3)ccc2O1 ?
Xi reactivation: -0.1; esBAF inh: 8.4; CASP6 VEID inh: -0.7

How did CCc1ccc(C#CC2=CC(=O)CC(C)(C)C2)cc1 do in these assays?
Xi reactivation: 0.3; Wnt bcat act: 0.6; esBAF inh: 61.4*; CASP6 VEID inh: 4.3

What do the screens show for `COc1ccc(CN=C(N)N=C(N)N)cc1Cl`?
Xi reactivation: 0.1; MITF act: -1.3; Wnt bcat act: -2.8; esBAF inh: -7.5; NSD2 inh: -8.0; CASP6 VEID inh: 56.1*

What do the screens show for `CN1[C@H](C(=O)NCc2ccccn2)[C@@H](CO)[C@@H]2Cn3c(ccc(-c4cccc(F)c4)c3=O)[C@@H]21`?
Xi reactivation: 0.4; esBAF inh: -4.9; CASP6 VEID inh: -0.9

Results for CC(C)c1cn(CC[C@H]2CC[C@H](NC(=O)C3CCOCC3)[C@@H](CO)O2)nn1 ?
Xi reactivation: -0.7; CASP6 VEID inh: 7.8

What do the screens show for `Cc1cc(C)n2c(Nc3ccc4c(c3)OCCO4)c(-c3ccccc3)nc2n1`?
Wnt bcat act: 40.9*; esBAF inh: 28.4; NSD2 inh: 11.8

Results for CCCNC(=O)N1CC2(C1)[C@@H](c1ccccc1)[C@@H](CO)N2C(=O)C1CCCC1 ?
Xi reactivation: 0.4; CASP6 VEID inh: 0.7

Results for O=C(Nc1nnc(-c2ccccc2)s1)c1ccc(F)cc1 ?
Xi reactivation: 0.1; MITF act: 83.7*; Wnt bcat act: 12.4; esBAF inh: 46.6*; NSD2 inh: -5.2; CASP6 VEID inh: 5.8

What do the screens show for `COCCN=c1scc(-c2ccco2)n1/N=C/c1ccc(O)c(O)c1O`?
Xi reactivation: 0.0; MITF act: 5.7; Wnt bcat act: 11.7; esBAF inh: 14.0; NSD2 inh: 87.1*; CASP6 VEID inh: 12.8

How did O=C(Nc1ccc(C(=O)c2ccccc2)cc1)c1ccccc1 do in these assays?
Xi reactivation: 0.1; MITF act: 126.9*; Wnt bcat act: 50.5*; esBAF inh: 61.0*; NSD2 inh: 0.7; CASP6 VEID inh: -0.5

What do the screens show for `Cc1[nH]n(-c2ccccc2)c(=O)c1N=Nc1ccc2c(c1)OCO2`?
Xi reactivation: 0.0; MITF act: 48.5; Wnt bcat act: 49.6*; esBAF inh: 64.4*; NSD2 inh: 8.3; CASP6 VEID inh: -2.3

Results for Cc1ccc(-c2noc(C3CCCN(C(=O)c4ccccc4Br)C3)n2)cc1 (centres undefined) ?
Xi reactivation: -0.1; MITF act: 10.1; Wnt bcat act: 2.9; esBAF inh: 51.4*; NSD2 inh: -1.3; CASP6 VEID inh: 1.9

What do the screens show for `CC(=O)N(C)C[C@@H]1Oc2c(NS(C)(=O)=O)cccc2C(=O)N(C)C[C@H]1C`?
Xi reactivation: 0.3

How did O=C(Nc1ccccc1F)c1ccc2sc([C@H]3C[C@H](O)[C@@H](CO)O3)nc2c1 do in these assays?
Xi reactivation: 0.1; Wnt bcat act: -3.0; esBAF inh: 55.4*; NSD2 inh: -0.8; CASP6 VEID inh: 0.8

Results for O=C(Nc1ccc(CN2CCOCC2)cc1)c1ccccc1F ?
Wnt bcat act: 39.2*; esBAF inh: 26.4; NSD2 inh: 0.9

How did CCOC(=O)C1=C(N)n2c(s/c(=C\c3ccncc3)c2=O)=C(C(=O)OCC)C1c1ccncc1 (centres undefined) do in these assays?
Xi reactivation: 0.0; MITF act: -52.0; Wnt bcat act: -5.2; NSD2 inh: -0.9

How did COc1cccc(-c2cc(C(=O)Nc3ccccc3)c3ccccc3n2)c1 do in these assays?
Xi reactivation: 0.2; Wnt bcat act: 4.3; NSD2 inh: -2.6; CASP6 VEID inh: 0.4

How did C/C(=N\OC(=O)NC(C)C)c1sc(-c2ccccc2)nc1C do in these assays?
MITF act: 104.7*; Wnt bcat act: -2.4; esBAF inh: 63.5*; NSD2 inh: -3.5

Results for CCCCOc1ccc(C(=O)Nc2ccc(C)cc2[N+](=O)[O-])cc1 ?
Xi reactivation: -0.1; MITF act: 2.7; Wnt bcat act: 0.6; NSD2 inh: -0.9; CASP6 VEID inh: 3.0

How did Cc1cc(NC(=O)/C=C/c2ccccc2Cl)no1 do in these assays?
Xi reactivation: -0.1; MITF act: 26.3; NSD2 inh: -3.0

What do the screens show for `Cc1ccc(C(=O)Nc2cccnc2)cc1Cl`?
Xi reactivation: 0.0; Wnt bcat act: 6.7; esBAF inh: 55.3*; NSD2 inh: -0.8; CASP6 VEID inh: -5.2

What do the screens show for `O=C(NC(=S)Nc1cccnc1)c1cccs1`?
Xi reactivation: 0.3; MITF act: 18.7; Wnt bcat act: 10.3; esBAF inh: 9.9; NSD2 inh: -0.8; CASP6 VEID inh: 0.3

How did Cc1cc(O)c(-c2cc(C(=O)Nc3cccnc3)[nH]n2)cc1C do in these assays?
Xi reactivation: -0.1; MITF act: 137.8*; Wnt bcat act: 40.4*; esBAF inh: 55.8; NSD2 inh: 1.8; CASP6 VEID inh: -1.3
